Assay results published in ChEMBL document CHEMBL3992557, “Synthesis and biological evaluation of novel N3-substituted dihydropyrimidine derivatives as T-type calcium channel blockers and their efficacy as analgesics in mouse models of inflammatory pain” (Bioorg Med Chem, 2017).
Active and inactive are the calls of the source.

Columns and labels:
[1] = target: Cav1.2 (voltage-dependent L-type calcium channel subunit alpha-1C) (Rattus norvegicus, UniProt P22002); test: (§1) Inhibition of GFP-fused rat Cav1.2 expressed in human tsA-201 cells co-expressing Cavbeta1b/Cavalpha2delta1 assessed as tonic block at 10 uM at holding potential of -90 mV by whole cell patch clamp method relative to control; format: cell-based
Outline: (§2)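 tsA-201 cells were co-transfected with rat Cav1.2 plus Cavβ1b and Cavα2δ1 (5 µg each) and a GFP marker, then kept 2 days (30°C after 16-18 h). Whole-cell patch clamp used 20 mM BaCl2 bath, P/4 leak correction, 10 kHz sampling. Tonic resting-state block at 10 µM was given as % current inhibition. Final DMSO ≤0.1%.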

[2] = target: T1, Voltage-dependent T-type calcium channel subunit alpha-1H (Homo sapiens, UniProt O95180); test: Inhibition of GFP-fused Cav3.2-alpha1 (unknown origin) expressed in human tsA-201 cells at 10 uM at holding potential of -110 mV by whole cell patch clamp method relative to control; format: cell-based
Outline: (§3)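 HEK tsA-201 cells transfected by calcium phosphate with channel DNA plus GFP marker, moved to 30°C at 16-18 h, recorded two days later. Whole-cell patch clamp used Ba2+ (20 mM) external solution, pH 7.4, with CsCl-based internal solution. Recordings were P/4 leak-subtracted, 10 kHz sampling. Compound at 10 µM, DMSO ≤0.1% final, reported as % current inhibition. Cav2.2 n=3.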

[3] = target: Voltage-dependent L-type calcium channel subunit alpha-1C (Rattus norvegicus, UniProt P22002); test: as §1; format: cell-based; details: 10 µM; outline: as §2
[4] = target: T1, Voltage-dependent T-type calcium channel subunit alpha-1H; test: Inhibition of GFP-fused Cav3.2-alpha1 (unknown origin) expressed in human tsA-201 cells at holding potential of -110 mV by whole cell patch clamp method; format: cell-based
Outline: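 tsA-201 cells transiently expressing Cav3.2 α1 plus GFP were recorded by whole-cell patch clamp with 20 mM Ba2+ as charge carrier and P/4 leak subtraction. A dose-response curve was fitted to give IC50, n=3 cells per dose. Final DMSO ≤0.1%.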

[5] = target: T1, Voltage-dependent T-type calcium channel subunit alpha-1H; test: Inhibition of GFP-fused Cav3.2-alpha1 (unknown origin) expressed in human tsA-201 cells assessed as half activation potential at 3 uM at holding potential of -110 mV by whole cell patch clamp method (reference value: -32.07 +/- 0.8 mV); format: cell-based
[6] = target: T1, Voltage-dependent T-type calcium channel subunit alpha-1H; test: Inhibition of GFP-fused Cav3.2-alpha1 (unknown origin) expressed in human tsA-201 cells assessed as half inactivation potential for steady state inactivation curve at 3 uM at holding potential of -110 mV by whole cell patch clamp method (reference value: -47.6 +/- 0.87 mV); format: cell-based
[7] = target: T1, Voltage-dependent T-type calcium channel subunit alpha-1H; test: Inhibition of GFP-fused Cav3.2-alpha1 (unknown origin) expressed in human tsA-201 cells assessed as time required to reach steady state inhibition at 3 uM at holding potential of -110 mV by whole cell patch clamp method; format: cell-based
[8] = target: Voltage-dependent N-type calcium channel subunit alpha-1B (Homo sapiens) (UniProt Q00975); test: Inhibition of GFP-fused Cav2.2 (unknown origin) expressed in human tsA-201 cells assessed as at 10 uM by whole cell patch clamp method relative to control; format: cell-based; outline: as §3
Mus musculus [9] = test: Analgesic activity in formalin-induced nociception C57BL/6J mouse model assessed as reduction in time spent licking and biting formalin injected paw per 10 uL administered intrathecally 20 mins prior to formalin injection measured up to 30 mins post formalin injection; format: functional
Outline: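 Adult male C57BL/6J mice (7-9 weeks). Intrathecal pretreatment at 0.3, 1 and 3 µg in 10 µl, or vehicle (1% DMSO in PBS, 10 µl). After 20 min, 20 µl of 1.25% formalin injected intraplantar into right hind paw.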

Mus musculus [10] = test: Analgesic activity in CFA-induced mechanical hyperalgesia C57BL/6J mouse model assessed as mechanical paw withdrawal threshold at 3 ug/10 uL administered intrathecally 2 days after CFA injection measured at 90 to 150 mins post dose; format: functional
Outline: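 Adult male C57BL/6J mice (7-9 weeks). Right hind paw given 30 µl CFA intraplantar; 2 days later dosed intrathecally at 3 µg/10 µl, vehicle 1% DMSO in PBS. Thresholds read blinded with digital plantar aesthesiometer at 0, 20, 45, 90 and 150 min, each paw tested three times. n=6 mice per group, mean ± S.E.M, two-way ANOVA with Bonferroni post-hoc.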

[11] = target: T1, Voltage-dependent T-type calcium channel subunit alpha-1H; test: Inhibition of GFP-fused Cav3.2-alpha1 (unknown origin) expressed in human tsA-201 cells assessed as half activation potential at 1 uM at holding potential of -110 mV by whole cell patch clamp method (reference value: -30.84 +/- 0.46 mV); format: cell-based
[12] = target: T1, Voltage-dependent T-type calcium channel subunit alpha-1H; test: Inhibition of GFP-fused Cav3.2-alpha1 (unknown origin) expressed in human tsA-201 cells assessed as half inactivation potential for steady state inactivation curve at 1 uM at holding potential of -110 mV by whole cell patch clamp method (reference value: -46.27 +/- 0.57 mV); format: cell-based
[13] = target: T1, Voltage-dependent T-type calcium channel subunit alpha-1H; test: Inhibition of GFP-fused Cav3.2-alpha1 (unknown origin) expressed in human tsA-201 cells assessed as time required to reach steady state inhibition at 1 uM at holding potential of -110 mV by whole cell patch clamp method; format: cell-based
Mus musculus [14] = test: Analgesic activity in CFA-induced mechanical hyperalgesia C57BL/6J mouse model assessed as mechanical paw withdrawal threshold at 1 ug/10 uL administered intrathecally 2 days after CFA injection measured at 20 to 150 mins post dose; format: functional
Outline: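 C57BL/6J male mice, 7-9 weeks; 30 µl CFA injected into right hind paw; 2 days later single intrathecal dose with vehicle 1% DMSO in PBS. Paw withdrawal threshold measured blinded by digital plantar aesthesiometer at 0, 20, 45, 90 and 150 min after dosing, after ≥1 h habituation. Each paw stimulated three times. n=6 per group; mean ± S.E.M, two-way ANOVA with Bonferroni test.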

T1 sequence (O95180 whole entry, the tested form may be a part): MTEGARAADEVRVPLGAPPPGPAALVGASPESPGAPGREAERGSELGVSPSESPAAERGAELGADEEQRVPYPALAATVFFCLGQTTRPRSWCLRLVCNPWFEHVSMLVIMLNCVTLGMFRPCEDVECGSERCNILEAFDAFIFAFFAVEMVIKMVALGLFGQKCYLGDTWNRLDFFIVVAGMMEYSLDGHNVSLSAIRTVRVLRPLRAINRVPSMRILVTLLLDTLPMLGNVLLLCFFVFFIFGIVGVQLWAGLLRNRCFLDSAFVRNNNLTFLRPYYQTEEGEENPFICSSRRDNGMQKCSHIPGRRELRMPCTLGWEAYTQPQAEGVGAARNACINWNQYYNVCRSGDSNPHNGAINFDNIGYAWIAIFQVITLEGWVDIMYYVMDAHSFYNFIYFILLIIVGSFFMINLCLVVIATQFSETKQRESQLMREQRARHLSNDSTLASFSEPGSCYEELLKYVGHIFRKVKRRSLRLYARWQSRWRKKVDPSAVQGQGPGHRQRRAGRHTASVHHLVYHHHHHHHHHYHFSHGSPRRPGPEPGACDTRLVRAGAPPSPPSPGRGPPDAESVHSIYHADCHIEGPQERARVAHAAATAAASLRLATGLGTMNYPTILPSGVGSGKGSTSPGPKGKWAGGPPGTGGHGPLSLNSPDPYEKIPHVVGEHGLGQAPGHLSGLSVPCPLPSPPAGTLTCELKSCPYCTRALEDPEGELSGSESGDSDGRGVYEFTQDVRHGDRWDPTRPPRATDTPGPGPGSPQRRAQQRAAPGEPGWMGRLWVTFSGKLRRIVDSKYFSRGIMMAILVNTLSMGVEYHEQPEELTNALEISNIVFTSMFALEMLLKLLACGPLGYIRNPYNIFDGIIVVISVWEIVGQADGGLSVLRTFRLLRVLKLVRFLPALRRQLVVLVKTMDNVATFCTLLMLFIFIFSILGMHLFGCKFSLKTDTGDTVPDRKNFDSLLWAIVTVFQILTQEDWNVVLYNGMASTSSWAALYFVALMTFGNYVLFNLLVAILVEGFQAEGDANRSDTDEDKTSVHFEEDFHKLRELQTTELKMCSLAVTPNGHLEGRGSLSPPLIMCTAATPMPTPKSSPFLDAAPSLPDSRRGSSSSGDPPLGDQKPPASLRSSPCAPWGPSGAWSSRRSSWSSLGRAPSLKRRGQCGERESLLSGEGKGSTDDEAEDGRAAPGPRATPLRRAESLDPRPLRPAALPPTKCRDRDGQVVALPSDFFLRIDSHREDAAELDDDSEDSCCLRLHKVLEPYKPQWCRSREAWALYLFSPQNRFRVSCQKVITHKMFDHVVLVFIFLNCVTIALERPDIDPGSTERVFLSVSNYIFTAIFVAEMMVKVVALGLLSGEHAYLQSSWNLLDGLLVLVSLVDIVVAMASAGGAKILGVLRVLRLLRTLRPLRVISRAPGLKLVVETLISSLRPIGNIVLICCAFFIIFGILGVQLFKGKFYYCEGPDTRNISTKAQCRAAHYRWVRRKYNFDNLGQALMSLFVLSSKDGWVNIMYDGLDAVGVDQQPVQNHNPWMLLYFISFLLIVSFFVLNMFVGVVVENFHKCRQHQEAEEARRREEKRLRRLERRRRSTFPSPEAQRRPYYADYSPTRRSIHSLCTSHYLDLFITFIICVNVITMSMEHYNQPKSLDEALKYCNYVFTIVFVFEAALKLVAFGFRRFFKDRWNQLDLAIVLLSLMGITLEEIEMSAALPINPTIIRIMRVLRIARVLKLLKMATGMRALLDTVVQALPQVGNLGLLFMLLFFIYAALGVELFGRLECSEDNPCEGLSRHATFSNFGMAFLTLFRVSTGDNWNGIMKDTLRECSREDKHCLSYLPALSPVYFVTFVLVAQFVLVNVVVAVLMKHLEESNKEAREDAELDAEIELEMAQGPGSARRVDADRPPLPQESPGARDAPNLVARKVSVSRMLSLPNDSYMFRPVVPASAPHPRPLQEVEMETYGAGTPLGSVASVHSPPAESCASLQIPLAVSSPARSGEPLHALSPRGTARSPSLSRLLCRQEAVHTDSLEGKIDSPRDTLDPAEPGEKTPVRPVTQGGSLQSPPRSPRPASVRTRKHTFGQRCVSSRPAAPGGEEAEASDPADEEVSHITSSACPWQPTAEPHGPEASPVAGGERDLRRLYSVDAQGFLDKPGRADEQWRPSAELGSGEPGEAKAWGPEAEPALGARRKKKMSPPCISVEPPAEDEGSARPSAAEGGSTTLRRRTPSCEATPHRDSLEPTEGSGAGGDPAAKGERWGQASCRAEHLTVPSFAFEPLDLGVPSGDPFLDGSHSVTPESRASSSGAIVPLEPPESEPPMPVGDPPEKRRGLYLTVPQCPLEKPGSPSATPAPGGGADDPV
Cav1.2 (voltage-dependent L-type calcium channel subunit alpha-1C), sequence (P22002 whole entry, the tested form may be a part): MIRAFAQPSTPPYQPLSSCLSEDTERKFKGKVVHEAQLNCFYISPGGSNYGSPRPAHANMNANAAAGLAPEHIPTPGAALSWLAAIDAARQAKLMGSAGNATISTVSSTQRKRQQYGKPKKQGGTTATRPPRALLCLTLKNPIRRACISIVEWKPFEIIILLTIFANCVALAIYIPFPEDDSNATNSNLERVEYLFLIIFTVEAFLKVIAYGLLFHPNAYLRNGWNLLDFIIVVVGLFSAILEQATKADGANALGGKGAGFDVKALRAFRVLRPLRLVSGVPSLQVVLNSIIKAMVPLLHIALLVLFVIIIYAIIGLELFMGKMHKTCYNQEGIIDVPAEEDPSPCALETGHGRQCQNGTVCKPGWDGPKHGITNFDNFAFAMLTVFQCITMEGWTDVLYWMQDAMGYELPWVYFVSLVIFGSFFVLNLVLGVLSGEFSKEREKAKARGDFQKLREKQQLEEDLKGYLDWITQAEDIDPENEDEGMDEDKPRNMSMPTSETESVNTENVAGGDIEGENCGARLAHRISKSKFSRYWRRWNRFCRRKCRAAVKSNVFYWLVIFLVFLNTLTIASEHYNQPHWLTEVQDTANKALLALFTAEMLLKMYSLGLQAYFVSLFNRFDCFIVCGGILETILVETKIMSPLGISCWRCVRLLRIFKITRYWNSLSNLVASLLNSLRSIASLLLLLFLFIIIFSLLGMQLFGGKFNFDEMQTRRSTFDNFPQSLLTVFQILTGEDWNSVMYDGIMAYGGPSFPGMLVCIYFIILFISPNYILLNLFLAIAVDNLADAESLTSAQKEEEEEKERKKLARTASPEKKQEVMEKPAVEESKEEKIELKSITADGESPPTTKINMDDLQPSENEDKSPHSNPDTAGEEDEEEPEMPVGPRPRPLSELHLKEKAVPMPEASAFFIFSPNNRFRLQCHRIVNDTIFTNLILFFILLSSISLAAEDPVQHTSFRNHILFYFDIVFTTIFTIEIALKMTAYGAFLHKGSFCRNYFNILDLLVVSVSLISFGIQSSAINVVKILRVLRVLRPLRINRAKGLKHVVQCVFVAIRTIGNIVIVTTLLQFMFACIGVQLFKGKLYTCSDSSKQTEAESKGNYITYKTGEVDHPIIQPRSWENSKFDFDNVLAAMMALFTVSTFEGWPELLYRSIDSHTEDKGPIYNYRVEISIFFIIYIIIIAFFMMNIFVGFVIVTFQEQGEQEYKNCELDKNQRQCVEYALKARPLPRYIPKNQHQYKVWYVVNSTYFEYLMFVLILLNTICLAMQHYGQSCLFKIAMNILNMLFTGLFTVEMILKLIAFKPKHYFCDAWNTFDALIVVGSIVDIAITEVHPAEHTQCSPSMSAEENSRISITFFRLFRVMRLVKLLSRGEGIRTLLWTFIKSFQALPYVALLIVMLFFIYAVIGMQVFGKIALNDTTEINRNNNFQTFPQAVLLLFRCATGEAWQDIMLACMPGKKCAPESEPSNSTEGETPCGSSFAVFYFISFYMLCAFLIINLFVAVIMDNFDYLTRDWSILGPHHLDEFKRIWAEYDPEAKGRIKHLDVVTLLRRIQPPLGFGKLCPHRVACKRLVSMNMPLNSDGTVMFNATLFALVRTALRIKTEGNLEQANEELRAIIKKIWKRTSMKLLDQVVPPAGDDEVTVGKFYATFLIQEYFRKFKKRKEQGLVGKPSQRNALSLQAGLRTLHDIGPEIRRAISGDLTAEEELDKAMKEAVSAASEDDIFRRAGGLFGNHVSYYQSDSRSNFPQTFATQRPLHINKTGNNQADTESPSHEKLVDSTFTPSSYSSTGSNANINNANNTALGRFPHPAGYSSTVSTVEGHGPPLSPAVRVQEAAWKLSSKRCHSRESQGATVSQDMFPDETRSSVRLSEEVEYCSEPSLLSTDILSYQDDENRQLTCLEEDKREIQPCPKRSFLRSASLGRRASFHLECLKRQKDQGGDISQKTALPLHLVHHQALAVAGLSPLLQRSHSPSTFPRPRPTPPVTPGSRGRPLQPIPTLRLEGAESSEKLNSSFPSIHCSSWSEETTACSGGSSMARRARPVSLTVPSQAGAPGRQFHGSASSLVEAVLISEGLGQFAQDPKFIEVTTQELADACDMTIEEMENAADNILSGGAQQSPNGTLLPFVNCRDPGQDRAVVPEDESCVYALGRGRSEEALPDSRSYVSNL
Voltage-dependent L-type calcium channel subunit alpha-1C, sequence (P22002 whole entry, the tested form may be a part): as above

Question: CCOC(=O)C1=C(C)NC(=O)N(CCC(=O)N/N=C2/C(=O)Nc3ccccc32)C1c1cccc([N+](=O)[O-])c1 (centres undefined) was tested. Which inhibition at 10 µM [1] did it give?
Answer: 50%

Question: And the inhibition [2]?
Answer: 50%

Question: For CCOC(=O)C1=C(C)NC(=O)N(CCC(=O)NNS(=O)(=O)c2ccccc2)C1c1cccc([N+](=O)[O-])c1 (centres undefined), which inhibition at 10 µM [1] is on record?
Answer: 50%

Question: And the inhibition [2]?
Answer: 50%

Question: How did the inhibition at 10 µM [1] turn out when CCOC(=O)C1=C(C)NC(=O)N(CCC(=O)N/N=C(/C)c2ccccc2)C1c1cccc([N+](=O)[O-])c1 (centres undefined) was run?
Answer: 60 to 85%

Question: What about the inhibition [2] of the same compound?
Answer: 70 to 95%

Question: With CCOC(=O)C1=C(C)NC(=O)N(CCC(=O)N/N=C/C(c2ccccc2)c2ccccc2)C1c1cccc([N+](=O)[O-])c1 (centres undefined) as the compound, how does the inhibition at 10 µM [1] read?
Answer: 60 to 85%

Question: What about the inhibition [2] of the same compound?
Answer: 70 to 95%

Question: CCOC(=O)C1=C(C)NC(=O)N(CCC(=O)N/N=c2\scc(-c3ccc(F)cc3)n2-c2ccccc2)C1c1cccc([N+](=O)[O-])c1 (centres undefined) was tested. Which “inhibition (INH)” value [3] did it give?
Answer: Not Active

Question: And the inhibition [2]?
Answer: inactive

Question: With CCOC(=O)C1=C(C)NC(=O)N(CCC(=O)N/N=C2/SCC(=O)N2c2ccc(C)cc2)C1c1cccc([N+](=O)[O-])c1 (centres undefined) as the compound, how does the inhibition [2] read?
Answer: 70 to 95%

Question: With CCOC(=O)C1=C(C)NC(=O)N(CCC(=O)N/N=C(/C)CC(c2ccccc2)c2ccccc2)C1c1cccc([N+](=O)[O-])c1 (centres undefined) as the compound, how does the inhibition at 10 µM [1] read?
Answer: 60 to 85%

Question: What about the inhibition [2] of the same compound?
Answer: 70 to 95%

Question: Which “inhibition (INH)” value [3] does the source give for CCOC(=O)C1=C(C)NC(=O)N(CC/C(=N/N(C(C)=O)C(C)=O)OC(C)=O)C1c1cccc([N+](=O)[O-])c1 (centres undefined) here?
Answer: Not Active

Question: And the inhibition [2]?
Answer: inactive

Question: CCOC(=O)C1=C(C)NC(=O)N(CCc2nnc(Nc3ccccc3)s2)C1c1cccc([N+](=O)[O-])c1 (centres undefined) was tested. Which “inhibition (INH)” value [3] did it give?
Answer: Not Active

Question: What about the inhibition [2] of the same compound?
Answer: 70 to 95%

Question: For CCOC(=O)C1=C(C)NC(=O)N(CCC(=O)N/N=C/c2ccc(F)cc2)C1c1cccc([N+](=O)[O-])c1 (centres undefined), which inhibition at 10 µM [1] is on record?
Answer: 60 to 85%

Question: What about the inhibition [2] of the same compound?
Answer: 70 to 95%

Question: Which results are given for CCOC(=O)C1=C(C)NC(=O)N(CCc2nnc(Nc3ccccc3)o2)C1c1cccc([N+](=O)[O-])c1 (centres undefined)?
Answer: inhibition (INH) [3]: Not Active; inhibition [2]: 70 to 95%

Question: Which results are given for CCOC(=O)C1=C(C)NC(=O)N(CCC(=O)N/N=C2/SCC(=O)N2c2ccccc2)C1c1cccc([N+](=O)[O-])c1 (centres undefined)?
Answer: inhibition (INH) [3]: Not Active; inhibition [2]: inactive

Question: Which results are given for CCOC(=O)C1=C(C)NC(=O)N(CCC(=O)N/N=C(/C)c2ccc(F)cc2)C1c1cccc([N+](=O)[O-])c1 (centres undefined)?
Answer: inhibition at 10 µM [1]: 60 to 85%; inhibition [2]: 70 to 95%

Question: How did the “inhibition (INH)” value [3] turn out when CCOC(=O)C1=C(C)NC(=O)N(CCC(=O)N/N=C(/C)C(c2ccccc2)c2ccccc2)C1c1cccc([N+](=O)[O-])c1 (centres undefined) was run?
Answer: Not Active

Question: And the inhibition [2]?
Answer: inactive

Question: For CCOC(=O)C1=C(C)NC(=O)N(CCC(=O)N/N=C/c2ccccc2)C1c1cccc([N+](=O)[O-])c1 (centres undefined), which inhibition at 10 µM [1] is on record?
Answer: 60 to 85%

Question: What about the inhibition [2] of the same compound?
Answer: 70 to 95%

Question: What about the IC50 [4] of the same compound?
Answer: 3390 nM

Question: And the V1/2 [5]?
Answer: -29.3 mV

Question: And the Activity [6]?
Answer: -48.8 mV

Question: And the TIME [7]?
Answer: 0.133 to 0.167 h

Question: And the inhibition [8]?
Answer: 31.9%

Question: And the Activity (Mus musculus [9])?
Answer: Dose-dependent effect

Question: What about the MED (Mus musculus [9]) of the same compound?
Answer: 3 µg

Question: And the Activity (Mus musculus [10])?
Answer: Active

Question: Which “inhibition (INH)” value [3] does the source give for CCOC(=O)C1=C(C)NC(=O)N(CCC(=O)NNC(=S)NC(c2ccccc2)c2ccccc2)C1c1cccc([N+](=O)[O-])c1 (centres undefined) here?
Answer: Not Active

Question: And the inhibition [2]?
Answer: 70 to 95%

Question: What about the IC50 [4] of the same compound?
Answer: 340 nM

Question: And the V1/2 [11]?
Answer: -30.6 mV

Question: What about the Activity [12] of the same compound?
Answer: -51.2 mV

Question: And the TIME [13]?
Answer: 0.133 to 0.167 h

Question: What about the inhibition [8] of the same compound?
Answer: 7.64%

Question: What about the MED (Mus musculus [9]) of the same compound?
Answer: 1 µg

Question: What about the Activity (Mus musculus [14]) of the same compound?
Answer: Active

Question: How did the “inhibition (INH)” value [3] turn out when CCOC(=O)C1=C(C)NC(=O)N(CCC(=O)n2nc(C)cc2C)C1c1cccc([N+](=O)[O-])c1 (centres undefined) was run?
Answer: Not Active

Question: What about the inhibition [2] of the same compound?
Answer: inactive

Question: How did the “inhibition (INH)” value [3] turn out when CCOC(=O)C/C(C)=N\NC(=O)CCN1C(=O)NC(C)=C(C(=O)OCC)C1c1cccc([N+](=O)[O-])c1 (centres undefined) was run?
Answer: Not Active

Question: What about the inhibition [2] of the same compound?
Answer: inactive

Question: With CCOC(=O)C1=C(C)NC(=O)N(CCC(=O)NNC(=S)Nc2ccccc2)C1c1cccc([N+](=O)[O-])c1 (centres undefined) as the compound, how does the “inhibition (INH)” value [3] read?
Answer: Not Active

Question: What about the inhibition [2] of the same compound?
Answer: inactive

Question: Which inhibition at 10 µM [1] does the source give for CCOC(=O)C1=C(C)NC(=O)N(CCC(=O)N/N=C\C=C\c2ccccc2)C1c1cccc([N+](=O)[O-])c1 (centres undefined) here?
Answer: 60 to 85%

Question: And the inhibition [2]?
Answer: 70 to 95%
